Data set [1] in a line: Drug excretion in bile duct cannulated Sprague-Dawley rat urine at 2 mg/kg, iv administered as single dose after 24 hrs by LCMS analysis. Particulars: read-out: Drug excretion. The data set is classed as ADME, organism-based. In short, it runs like this:
(§1)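 Bile duct-cannulated SD rats given single i.v. dose in saline; urine and bile collected over 24 h. Unchanged drug quantified by LC-MS/MS and expressed as cumulative % of dose; mean ± SD of three animals.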

Data set [2] is described as follows: Drug excretion in bile duct cannulated Sprague-Dawley rat bile at 2 mg/kg, iv administered as single dose after 24 hrs by LCMS analysis. Particulars: read-out: Drug excretion. It counts as ADME, organism-based. In short, it runs like this: as §1
Data set [3] in a line: Drug uptake in Sprague-Dawley rat kidney at 0.3 mg/kg, iv administered as single dose after 2 hrs by LCMS analysis. Particulars: read-out: Drug uptake. It counts as ADME, organism-based. In short, it runs like this:
(§2)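 Fasted male SD rats given single i.v. dose in saline; animals euthanized at 2, 24 and 72 h, kidneys homogenized in purified water and unchanged drug measured by LC-MS/MS (ng/g tissue). Mean ± SD of three animals; 72 h level also expressed relative to 2 h value.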

Data set [4] in a line: Drug uptake in Sprague-Dawley rat kidney at 0.3 mg/kg, iv administered as single dose after 24 hrs by LCMS analysis. To be noted: read-out: Drug uptake. It counts as ADME, organism-based. In short, it runs like this: as §2
Data set [5] can be described thus: Drug uptake in Sprague-Dawley rat kidney at 0.3 mg/kg, iv administered as single dose after 72 hrs by LCMS analysis. It counts as ADME, organism-based. Particulars: read-out: Drug uptake. In short, it runs like this: as §2
A short description of data set [6]: Drug uptake in Sprague-Dawley rat kidney assessed as unchanged drug level at 0.3 mg/kg, iv administered as single dose after 72 hrs by LCMS analysis relative to control. It counts as ADME, organism-based. To be noted: in vivo. In short, it runs like this: as §2
In data set [7] the target is T1, Sodium/glucose cotransporter 1 (Homo sapiens, UniProt P13866).
T1 sequence (P13866 whole entry): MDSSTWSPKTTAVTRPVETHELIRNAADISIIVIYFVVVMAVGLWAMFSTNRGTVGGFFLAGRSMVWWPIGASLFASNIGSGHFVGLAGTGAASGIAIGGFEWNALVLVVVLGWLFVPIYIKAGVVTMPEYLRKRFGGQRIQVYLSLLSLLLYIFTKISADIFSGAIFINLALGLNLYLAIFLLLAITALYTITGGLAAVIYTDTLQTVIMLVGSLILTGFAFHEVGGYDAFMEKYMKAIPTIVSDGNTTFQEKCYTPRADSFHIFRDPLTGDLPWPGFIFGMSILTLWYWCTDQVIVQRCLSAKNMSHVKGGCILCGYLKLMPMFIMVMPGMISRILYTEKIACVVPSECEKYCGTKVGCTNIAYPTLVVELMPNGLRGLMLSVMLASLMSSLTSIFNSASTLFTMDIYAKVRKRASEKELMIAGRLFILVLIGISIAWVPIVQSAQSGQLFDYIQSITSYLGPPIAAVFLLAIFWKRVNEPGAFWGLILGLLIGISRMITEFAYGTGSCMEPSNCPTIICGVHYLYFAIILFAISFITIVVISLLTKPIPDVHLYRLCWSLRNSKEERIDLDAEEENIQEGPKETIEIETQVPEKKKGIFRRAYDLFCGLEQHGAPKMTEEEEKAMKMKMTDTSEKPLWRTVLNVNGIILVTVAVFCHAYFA
Put plainly: Inhibition of human SGLT1 expressed in CHOK1 cells assessed as reduction in sodium-dependent glucose uptake after 30 mins in presence of [14C]-methyl-alpha -D-glucopyranoside by microbeta counting method. The data set is classed as cell-based. In short, it runs like this:
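CHO-K1 cells stably expressing human SGLT1, preincubated 20 min in Na-free choline buffer (pH 7.4). Uptake buffer (140 mM NaCl, HEPES/Tris pH 7.4) with 0.1 mM methyl-α-D-glucopyranoside plus [14C] tracer and test compound, 30 min at 37 °C. Cells washed, lysed in NaOH, radioactivity counted. Choline-for-Na buffer as background. Six concentrations; IC50 vs untreated control; mean of at least two experiments.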

Data set [8] concerns the target T2, Sodium/glucose cotransporter 2 (Homo sapiens, UniProt P31639).
T2 sequence (P31639 whole entry): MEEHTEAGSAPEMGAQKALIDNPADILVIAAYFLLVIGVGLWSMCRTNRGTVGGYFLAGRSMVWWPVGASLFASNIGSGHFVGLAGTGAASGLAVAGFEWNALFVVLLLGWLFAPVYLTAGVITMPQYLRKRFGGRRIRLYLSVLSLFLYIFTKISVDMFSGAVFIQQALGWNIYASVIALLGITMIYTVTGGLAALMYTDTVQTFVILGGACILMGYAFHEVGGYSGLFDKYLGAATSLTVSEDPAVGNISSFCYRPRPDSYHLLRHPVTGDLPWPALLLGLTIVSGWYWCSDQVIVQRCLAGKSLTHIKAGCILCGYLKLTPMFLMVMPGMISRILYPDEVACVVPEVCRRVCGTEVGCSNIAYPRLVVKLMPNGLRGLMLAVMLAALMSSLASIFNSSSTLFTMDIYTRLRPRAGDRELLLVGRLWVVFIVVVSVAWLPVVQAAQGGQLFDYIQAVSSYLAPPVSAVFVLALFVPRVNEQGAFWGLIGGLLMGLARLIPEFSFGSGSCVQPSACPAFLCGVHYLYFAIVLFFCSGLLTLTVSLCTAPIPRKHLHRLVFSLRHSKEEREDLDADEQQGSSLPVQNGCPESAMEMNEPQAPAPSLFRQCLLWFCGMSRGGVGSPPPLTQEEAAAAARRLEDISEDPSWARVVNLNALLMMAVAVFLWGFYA
Nature of the data set: Inhibition of human SGLT2 expressed in CHOK1 cells assessed as reduction in sodium-dependent glucose uptake after 1 hr in presence of [14C]-methyl-alpha -D-glucopyranoside by microbeta counting method. It counts as cell-based. In short, it runs like this: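 Human SGLT2 stably expressed in CHO-K1 cells; 20 min Na-free choline pretreatment, then Na+ uptake buffer pH 7.4 with 1 mM methyl-α-D-glucopyranoside containing [14C] label plus compound, 1 h at 37 °C. Washed, NaOH lysis, scintillation counting; Na-free buffer for background. IC50 from six concentrations relative to uninhibited uptake; mean of at least two experiments.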

The nature of data set [9]: Permeability of the compound at pH 7.4 by PAMPA assay. It counts as ADME. To be noted: read-out: permeability. In short, it runs like this: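 PAMPA at pH 7.4: filter coated with GIT-0 lipid; donor compartment holds compound in universal buffer at 25 μM or 5 μM; permeability reported as ×10⁻⁶ cm/s.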

The structures appear in SMILES notation.

Consider `Cc1cc(O)c([C@@H]2O[C@H](CO)[C@@H](O)[C@H](O)[C@H]2O)cc1Cc1ccc(CCNC(=O)NC(CO)(CO)CO)cc1`, for which the dose excreted at 24 h was 36.2% in data set [1] and 30.2% in data set [2]. Moreover, in data set [3], the concentration at 2 h worked out at 1900 ng/g. Besides, the concentration at 24 h in [4] came to 1110 ng/g. The concentration at 72 h in data set [5] was found to be 803 ng/g. Besides, in data set [6], the Drug uptake stood at 42%.
As a reminder, the IC50 is the concentration needed to halve the response being measured. `COc1cc(C(C)C)c(Cc2ccc(/C=C/C(C)(C)C(=O)NC(C)(C)C(=O)N3CCN(C)CC3)cc2C)cc1[C@@H]1O[C@H](CO)[C@@H](O)[C@H](O)[C@H]1O`: the IC50 is 0.055 µM in [7] and 0.281 µM in data set [8].
On to `Cc1cc(/C=C/C(C)(C)C(=O)NC(C)(C)CO)ccc1Cc1cc([C@@H]2O[C@H](CO)[C@@H](O)[C@H](O)[C@H]2O)c(O)cc1C(C)C`, for which the figures for the IC50 in data set [7] and in [8] were 0.055 µM and 0.069 µM, respectively. The Papp in data set [9] is 5 nm/s.
As for `Cc1cc(C)c([C@@H]2O[C@H](CO)[C@@H](O)[C@H](O)[C@H]2O)cc1Cc1ccc(/C=C/C(C)(C)C(=O)NC(C)(C)CO)cc1F`, the values for the IC50 in data set [7] and in [8] were 0.034 µM and 0.017 µM, respectively.
In the same order, the values of `COc1cc(/C=C/C(C)(C)C(=O)NC(C)(C)CO)ccc1Cc1cc([C@@H]2O[C@H](CO)[C@@H](O)[C@H](O)[C@H]2O)c(C)cc1C` are 1.17 µM and 0.798 µM.
`Cc1cc(C)c([C@@H]2O[C@H](CO)[C@@H](O)[C@H](O)[C@H]2O)cc1Cc1ccc(/C=C/C(C)(C)C(=O)NC(C)(C)CO)cc1`: the results for the IC50 in data set [7] and in data set [8] were 0.022 µM and 0.01 µM, respectively.
On the same counts, the results for `Cc1cc(C)c([C@@H]2O[C@H](CO)[C@@H](O)[C@H](O)[C@H]2O)cc1Cc1ccc(/C=C/C(C)(C)C(=O)NC(C)(C)CO)cc1C(C)C` are 12.5 µM and 2.13 µM.
In the same order, the values of `CC(C)c1cc(O)c([C@@H]2O[C@H](CO)[C@@H](O)[C@H](O)[C@H]2O)cc1Cc1ccc(/C=C/C(C)(C)C(=O)NC(C)(C)CO)cc1` are 0.023 µM and 0.019 µM.

(Values after ChEMBL document CHEMBL4308914, “Discovery of potent, low-absorbable sodium-dependent glucose cotransporter 1 (SGLT1) inhibitor SGL5213 for type 2 diabetes treatment” (Bioorg Med Chem, 2019).)
